The source made the active and inactive calls. The calls are words filed in the database; no cut-off is given here.
Assays:
A549 = assay: Cytotoxicity against human A549 cells after 72 hrs by SRB assay; assay type: functional; details: A549, 72 h
Procedure, shortened: (§1)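 SRB growth assay: 5 × 10³ cells/well in RPMI, attached 18 h drug-free, then compound added in DMSO/H₂O 3:7 for 72 h. Fixed with cold 50% TCA 60 min at 4 °C, stained 0.4% SRB in 1% acetic acid 10 min, bound dye solubilized in Tris, OD 490 nm. GI50 from 100[(T−T0)/(C−T0)] = 50; mean of triplicates.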

HT-29 [1] = assay: Cytotoxicity against human HT-29 cells after 72 hrs by SRB assay; assay type: functional; details: HT-29, 72 h; procedure, shortened: as §1
MDA-MB-231 = assay: Cytotoxicity against human MDA-MB-231 cells after 72 hrs by SRB assay; assay type: functional; details: MDA-MB-231, 72 h; procedure, shortened: as §1
HT-29 [2] = assay: Induction of apoptosis in human HT-29 cells assessed as accumulation at subG1 phase at 1 uM after 48 hrs by flow cytometry; assay type: functional
Procedure, shortened: (§2)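 HT-29 cells incubated at 1 μM for 24, 48 or 72 h alongside untreated controls. (3-5) × 10⁵ cells fixed overnight in 70% ethanol at 4 °C, PBS-washed three times, then treated 1 h at room temperature with 1 mg/mL RNase A and 20 μg/mL propidium iodide. DNA content read by flow cytometry; apoptosis taken as % cells in sub-G1 peak. Representative of three independent experiments.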

HT-29 [3] = assay: Cell cycle arrest in human HT-29 cells assessed as accumulation at G2/M phase at 1 uM after 72 hrs by flow cytometry; assay type: functional; procedure, shortened: as §2
HT-29 [4] = assay: Cell cycle arrest in human HT-29 cells assessed as accumulation at G0/G1 phase at 1 uM after 72 hrs by flow cytometry; assay type: functional; procedure, shortened: as §2
HT-29 [5] = assay: Cell cycle arrest in human HT-29 cells assessed as accumulation at G0/G1 phase at 1 uM after 24 hrs by flow cytometry; assay type: functional; procedure, shortened: as §2
HT-29 [6] = assay: Cell cycle arrest in human HT-29 cells assessed as accumulation at S phase at 1 uM after 48 hrs by flow cytometry; assay type: functional; procedure, shortened: as §2
HT-29 [7] = assay: Induction of microtubule disruption in human HT-29 cells at 1 uM after 24 hrs; assay type: cell-based
Procedure, shortened: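 HT-29 cells on poly-L-lysine coverslips exposed to 1 μM for 24 h, washed in HPEM (pH 6.6), fixed with 4% paraformaldehyde 15 min, permeabilized with 0.5% Triton X-100. Anti-α-tubulin mouse monoclonal (1:150, 1 h) then CY3 anti-mouse IgG (1 h, 4 °C); nuclei DAPI-stained; imaged by confocal microscopy. Representative of at least three experiments.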

HT-29 [8] = assay: Cell cycle arrest in human HT-29 cells assessed as accumulation at G0/G1 phase at 1 uM after 48 hrs by flow cytometry; assay type: functional; procedure, shortened: as §2
HT-29 [9] = assay: Induction of apoptosis in human HT-29 cells assessed as accumulation at subG1 phase at 1 uM after 24 hrs by flow cytometry; assay type: functional; procedure, shortened: as §2
HT-29 [10] = assay: Induction of apoptosis in human HT-29 cells assessed as accumulation at subG1 phase at 1 uM after 72 hrs by flow cytometry; assay type: functional; procedure, shortened: as §2
HT-29 [11] = assay: Cell cycle arrest in human HT-29 cells assessed as accumulation at S phase at 1 uM after 72 hrs by flow cytometry; assay type: functional; procedure, shortened: as §2
HT-29 [12] = assay: Cell cycle arrest in human HT-29 cells assessed as accumulation at G2/M phase at 1 uM after 48 hrs by flow cytometry; assay type: functional; procedure, shortened: as §2
HT-29 [13] = assay: Cell cycle arrest in human HT-29 cells assessed as accumulation at G2/M phase at 1 uM after 24 hrs by flow cytometry; assay type: functional; procedure, shortened: as §2
HT-29 [14] = assay: Cell cycle arrest in human HT-29 cells assessed as accumulation at S phase at 1 uM after 24 hrs by flow cytometry; assay type: functional; procedure, shortened: as §2

Row | Compound | GI50 (A549) | GI50 (HT-29 [1]) | GI50 (MDA-MB-231) | Activity (HT-29 [2]) | Activity (HT-29 [3]) | Activity (HT-29 [4]) | Activity (HT-29 [5]) | Activity (HT-29 [6]) | Activity (HT-29 [7]) | Activity (HT-29 [8]) | Activity (HT-29 [9]) | Activity (HT-29 [10]) | Activity (HT-29 [11]) | Activity (HT-29 [12]) | Activity (HT-29 [13]) | Activity (HT-29 [14])
1 | CCNCC1=Cc2cc3c(cc2[C@@H](c2cc(OC)c(OC)c(OC)c2)[C@@H]1C(=O)N1CCCC1)OCO3 | > 20000 nM | > 20000 nM | > 20000 nM | – | – | – | – | – | – | – | – | – | – | – | – | –
2 | CCOC(=O)COC(=O)[C@H]1[C@H](c2cc(OC)c(OC)c(OC)c2)c2cc3c(cc2[C@H](O)[C@H]1CO)OCO3 [ETHOXYCARBONYLMETHYL PICROPODOPHYLLATE] | 170 nM | 180 nM | 160 nM | – | – | – | – | – | – | – | – | – | – | – | – | –
3 | COc1cc([C@@H]2c3cc4c(cc3[C@H](O)[C@@H](CO)[C@H]2C(=O)OC/C=C/c2ccccc2)OCO4)cc(OC)c1OC [CINNAMYL PICROPODOPHYLLATE] | 200 nM | 150 nM | 180 nM | – | – | – | – | – | – | – | – | – | – | – | – | –
4 | CCNC(=O)[C@@H]1C(C=O)=Cc2cc3c(cc2[C@H]1c1cc(OC)c(OC)c(OC)c1)OCO3 | 4500 nM | 8000 nM | 7100 nM | 61.7% | 0.4% | 5.3% | 51.7% | 3% | inactive | 33% | 25% | 93.8% | 0.5% | 2.3% | 13.5% | 9.8%
5 | CCC/N=C/C1=Cc2cc3c(cc2[C@@H](c2cc(OC)c(OC)c(OC)c2)[C@@H]1C(=O)OC)OCO3 | 41 nM | 41 nM | 1300 nM | – | – | – | – | – | – | – | – | – | – | – | – | –
6 | COc1cc([C@@H]2c3cc4c(cc3C=C(C=O)[C@H]2C(=O)OC/C=C/c2ccccc2)OCO4)cc(OC)c1OC | 32 nM | 36 nM | 130 nM | 5.2% | 23.2% | 21.1% | 1.4% | 4.2% | Active | 5.3% | 0.4% | 33.7% | 22% | 85.3% | 96.4% | 1.8%
7 | COC(=O)[C@@H]1C(C=O)=Cc2cc3c(cc2[C@H]1c1cc(OC)c(OC)c(OC)c1)OCO3 [PODOPHYLLIC ALDEHYDE] | 61 nM | 38 nM | 200 nM | – | – | – | – | – | – | – | – | – | – | – | – | –
8 | CC/N=C/C1=Cc2cc3c(cc2[C@@H](c2cc(OC)c(OC)c(OC)c2)[C@@H]1C(=O)OC)OCO3 | 22 nM | 2.2 nM | – | – | – | – | – | – | – | – | – | – | – | – | – | –
9 | COc1cc([C@@H]2c3cc4c(cc3[C@H](O)[C@H]3COC(=O)[C@H]23)OCO4)cc(OC)c1OC [PODOFILOX] | 12 nM | 24 nM | – | – | – | – | – | – | – | – | – | – | – | – | – | –
10 | CCCCCCCOC(=O)[C@@H]1C(C=O)=Cc2cc3c(cc2[C@H]1c1cc(OC)c(OC)c(OC)c1)OCO3 | 1000 nM | 1000 nM | 2500 nM | 29.2% | 0.6% | 16.7% | 14.6% | 29.6% | inactive | 25.3% | 19.6% | 82.3% | 0.4% | 15.9% | 23.2% | 42.6%
11 | C=CCOC(=O)[C@@H]1C(C=O)=Cc2cc3c(cc2[C@H]1c1cc(OC)c(OC)c(OC)c1)OCO3 | 30 nM | 20 nM | 150 nM | 1.8% | 8% | 33.6% | 3.9% | 3.9% | Active | 10.9% | 0.3% | 41.6% | 16.8% | 83.4% | 91.3% | 4.5%
12 | CCNCC1=Cc2cc3c(cc2[C@@H](c2cc(OC)c(OC)c(OC)c2)[C@@H]1C(=O)OC)OCO3 | 700 nM | 400 nM | 2600 nM | – | – | – | – | – | – | – | – | – | – | – | – | –
13 | CCCNCC1=Cc2cc3c(cc2[C@@H](c2cc(OC)c(OC)c(OC)c2)[C@@H]1C(=O)OCc1cc(OC)c(OC)c(OC)c1)OCO3 | 1900 nM | 2000 nM | 6400 nM | – | – | – | – | – | – | – | – | – | – | – | – | –
14 | CCOC(=O)[C@@H]1C(C=O)=Cc2cc3c(cc2[C@H]1c1cc(OC)c(OC)c(OC)c1)OCO3 | 180 nM | 200 nM | 540 nM | – | – | – | – | – | – | – | – | – | – | – | – | –

Reference: ChEMBL document CHEMBL1154766, “Synthesis and biological evaluation of new podophyllic aldehyde derivatives with cytotoxic and apoptosis-inducing activities” (2010)
